Test results taken from BindingDB's records for doi:10.1016/j.bmc.2013.04.054 (Northwestern University, 2013).

Biological target: Voltage-dependent L-type calcium channel subunit alpha-1C (Oryctolagus cuniculus, UniProt P15381)
Assay: Antagonist activity at rabbit voltage-dependent L-type calcium channel Cav1.2alpha-1C expressed in HEK293 cells by FLIPR assay
Outline: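 HEK293 lines stably expressing rat CaV1.3α1D or rabbit CaV1.2α1C, with rat CaVβ3 and rat CaVα2δ-1 cDNAs used in construction. Calcium influx was read by Fluo-8 fluorescence on a FLIPR Tetra. […] The selectivity ratio is CaV1.3 IC50 over CaV1.2 IC50.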

Chain of Voltage-dependent L-type calcium channel subunit alpha-1C (P15381 whole entry): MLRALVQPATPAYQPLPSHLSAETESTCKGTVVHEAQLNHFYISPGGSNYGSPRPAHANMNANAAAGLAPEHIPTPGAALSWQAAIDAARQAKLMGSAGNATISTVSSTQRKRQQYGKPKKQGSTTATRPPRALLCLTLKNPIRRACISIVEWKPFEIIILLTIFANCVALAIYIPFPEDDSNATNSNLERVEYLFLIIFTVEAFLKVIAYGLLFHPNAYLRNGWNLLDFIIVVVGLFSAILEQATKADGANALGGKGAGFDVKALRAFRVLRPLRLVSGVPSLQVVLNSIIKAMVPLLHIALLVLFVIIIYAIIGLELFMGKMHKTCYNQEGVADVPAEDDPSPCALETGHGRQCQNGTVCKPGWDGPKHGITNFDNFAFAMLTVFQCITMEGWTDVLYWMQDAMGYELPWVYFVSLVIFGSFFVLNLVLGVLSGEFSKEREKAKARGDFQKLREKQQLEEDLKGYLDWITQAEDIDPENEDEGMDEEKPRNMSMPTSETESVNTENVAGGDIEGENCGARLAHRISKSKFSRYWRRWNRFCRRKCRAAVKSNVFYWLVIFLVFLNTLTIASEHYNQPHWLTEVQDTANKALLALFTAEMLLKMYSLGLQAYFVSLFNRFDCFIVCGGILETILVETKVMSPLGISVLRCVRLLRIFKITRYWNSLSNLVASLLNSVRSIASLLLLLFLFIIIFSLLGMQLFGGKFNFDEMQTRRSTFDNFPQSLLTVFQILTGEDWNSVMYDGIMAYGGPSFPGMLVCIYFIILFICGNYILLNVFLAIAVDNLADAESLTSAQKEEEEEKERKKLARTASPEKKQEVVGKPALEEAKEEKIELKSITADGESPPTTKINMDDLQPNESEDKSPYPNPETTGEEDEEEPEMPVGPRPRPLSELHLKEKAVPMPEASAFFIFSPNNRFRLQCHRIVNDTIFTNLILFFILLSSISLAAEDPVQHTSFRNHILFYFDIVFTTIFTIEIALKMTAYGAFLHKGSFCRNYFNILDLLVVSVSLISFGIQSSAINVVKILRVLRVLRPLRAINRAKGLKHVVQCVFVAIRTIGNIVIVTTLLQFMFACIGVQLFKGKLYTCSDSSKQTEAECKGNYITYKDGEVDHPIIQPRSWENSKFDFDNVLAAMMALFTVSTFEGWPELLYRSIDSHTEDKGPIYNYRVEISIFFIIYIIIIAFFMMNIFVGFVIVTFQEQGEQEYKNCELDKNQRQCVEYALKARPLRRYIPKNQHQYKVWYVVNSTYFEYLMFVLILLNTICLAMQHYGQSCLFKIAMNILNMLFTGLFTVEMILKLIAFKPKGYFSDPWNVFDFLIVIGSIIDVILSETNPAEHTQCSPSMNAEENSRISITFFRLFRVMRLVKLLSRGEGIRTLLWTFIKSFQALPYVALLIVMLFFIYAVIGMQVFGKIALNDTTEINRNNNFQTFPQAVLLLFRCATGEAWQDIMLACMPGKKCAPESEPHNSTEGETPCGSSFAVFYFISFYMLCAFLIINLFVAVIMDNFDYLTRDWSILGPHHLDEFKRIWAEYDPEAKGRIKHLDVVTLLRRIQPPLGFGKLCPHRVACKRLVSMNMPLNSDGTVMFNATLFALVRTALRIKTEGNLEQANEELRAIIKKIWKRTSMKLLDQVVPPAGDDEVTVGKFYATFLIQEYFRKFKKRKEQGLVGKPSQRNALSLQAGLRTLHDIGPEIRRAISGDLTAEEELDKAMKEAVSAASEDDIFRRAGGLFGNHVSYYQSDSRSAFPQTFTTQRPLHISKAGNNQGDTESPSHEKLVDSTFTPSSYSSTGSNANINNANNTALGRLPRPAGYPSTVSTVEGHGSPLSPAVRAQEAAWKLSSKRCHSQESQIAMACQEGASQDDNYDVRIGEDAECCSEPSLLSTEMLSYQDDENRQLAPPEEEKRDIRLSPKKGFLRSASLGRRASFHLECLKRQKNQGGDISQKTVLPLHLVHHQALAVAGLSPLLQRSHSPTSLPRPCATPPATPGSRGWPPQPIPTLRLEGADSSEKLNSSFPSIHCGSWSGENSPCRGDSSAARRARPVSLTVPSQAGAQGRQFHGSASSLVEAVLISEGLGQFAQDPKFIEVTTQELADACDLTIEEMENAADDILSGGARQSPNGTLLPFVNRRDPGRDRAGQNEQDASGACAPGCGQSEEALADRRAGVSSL

| Structure (SMILES) | IC50 [nM] |
| --- | --- |
| COC(=O)N1C(=O)N=C(C)C(C(=O)OC(C)C)[C@@H]1c1cccc([N+](=O)[O-])c1 (some centres not stated) | 2480 |
| COC(=O)C1C(C)=NC(=O)N(C(=O)OC(C)C)C1c1cccc([N+](=O)[O-])c1 (configuration not stated) | 2480 |
